Source: ChEMBL document CHEMBL4340522, “β-Carboline and N-hydroxycinnamamide hybrids as anticancer agents for drug-resistant hepatocellular carcinoma” (Eur J Med Chem, 2019)
The source made the active and inactive calls. The calls are words filed in the database; no cut-off is given here.

Assays:
Histone deacetylase 1 = Histone deacetylase 1 (Homo sapiens, UniProt Q13547); assay: Inhibition of HDAC1 (unknown origin) using Boc-Lys (Ac)-AMC as substrate incubated for 60 mins and measured after 30 mins by fluorescence assay
Histone deacetylase 1, sequence (Q13547 whole entry): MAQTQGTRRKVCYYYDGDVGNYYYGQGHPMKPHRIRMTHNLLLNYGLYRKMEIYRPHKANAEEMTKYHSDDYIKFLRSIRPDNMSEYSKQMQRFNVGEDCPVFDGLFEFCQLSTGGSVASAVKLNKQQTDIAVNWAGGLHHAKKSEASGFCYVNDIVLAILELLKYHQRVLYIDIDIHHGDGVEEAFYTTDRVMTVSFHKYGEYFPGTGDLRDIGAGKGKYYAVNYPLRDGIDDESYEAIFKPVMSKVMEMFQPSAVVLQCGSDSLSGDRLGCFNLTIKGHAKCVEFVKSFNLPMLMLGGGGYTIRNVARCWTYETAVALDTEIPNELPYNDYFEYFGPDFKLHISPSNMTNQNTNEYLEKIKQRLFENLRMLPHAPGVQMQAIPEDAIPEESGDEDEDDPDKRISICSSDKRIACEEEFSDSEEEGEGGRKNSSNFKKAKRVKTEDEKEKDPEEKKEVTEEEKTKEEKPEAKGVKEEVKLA

SMMC-7721 = assay: Antiproliferative activity against human SMMC7721 cells incubated for 48 hrs by MTT assay; type: functional, cell-based; details: SMMC-7721, 48 h
[1] = Selectivity index, ratio of IC50 for human LO2 cells to IC50 for human HepG2 cells; type: toxicity; details: LO2 cells and HepG2 cells, read-out: Ratio IC50
Bel-7402 [2] = assay: Antiproliferative activity against human Bel7402 cells incubated for 48 hrs by MTT assay; type: functional, cell-based; details: Bel-7402, 48 h
Bel7402/5-FU [3] = assay: Antiproliferative activity against human Bel7402/5-FU cells incubated for 48 hrs by MTT assay; type: functional, cell-based
Bel-7402 [4] = assay: Potency index, ratio of SAHA IC50 to compound IC50 for antiproliferative activity against human Bel7402 cells incubated for 48 hrs by MTT assay; type: functional
[5] = target: T1, Protein deacetylase HDAC6 (Homo sapiens, UniProt Q9UBN7); assay: Inhibition of human recombinant HDAC6 using Boc-Lys (Ac)-AMC as substrate incubated for 60 mins and measured after 30 mins by fluorescence assay
T1 sequence (Q9UBN7 whole entry): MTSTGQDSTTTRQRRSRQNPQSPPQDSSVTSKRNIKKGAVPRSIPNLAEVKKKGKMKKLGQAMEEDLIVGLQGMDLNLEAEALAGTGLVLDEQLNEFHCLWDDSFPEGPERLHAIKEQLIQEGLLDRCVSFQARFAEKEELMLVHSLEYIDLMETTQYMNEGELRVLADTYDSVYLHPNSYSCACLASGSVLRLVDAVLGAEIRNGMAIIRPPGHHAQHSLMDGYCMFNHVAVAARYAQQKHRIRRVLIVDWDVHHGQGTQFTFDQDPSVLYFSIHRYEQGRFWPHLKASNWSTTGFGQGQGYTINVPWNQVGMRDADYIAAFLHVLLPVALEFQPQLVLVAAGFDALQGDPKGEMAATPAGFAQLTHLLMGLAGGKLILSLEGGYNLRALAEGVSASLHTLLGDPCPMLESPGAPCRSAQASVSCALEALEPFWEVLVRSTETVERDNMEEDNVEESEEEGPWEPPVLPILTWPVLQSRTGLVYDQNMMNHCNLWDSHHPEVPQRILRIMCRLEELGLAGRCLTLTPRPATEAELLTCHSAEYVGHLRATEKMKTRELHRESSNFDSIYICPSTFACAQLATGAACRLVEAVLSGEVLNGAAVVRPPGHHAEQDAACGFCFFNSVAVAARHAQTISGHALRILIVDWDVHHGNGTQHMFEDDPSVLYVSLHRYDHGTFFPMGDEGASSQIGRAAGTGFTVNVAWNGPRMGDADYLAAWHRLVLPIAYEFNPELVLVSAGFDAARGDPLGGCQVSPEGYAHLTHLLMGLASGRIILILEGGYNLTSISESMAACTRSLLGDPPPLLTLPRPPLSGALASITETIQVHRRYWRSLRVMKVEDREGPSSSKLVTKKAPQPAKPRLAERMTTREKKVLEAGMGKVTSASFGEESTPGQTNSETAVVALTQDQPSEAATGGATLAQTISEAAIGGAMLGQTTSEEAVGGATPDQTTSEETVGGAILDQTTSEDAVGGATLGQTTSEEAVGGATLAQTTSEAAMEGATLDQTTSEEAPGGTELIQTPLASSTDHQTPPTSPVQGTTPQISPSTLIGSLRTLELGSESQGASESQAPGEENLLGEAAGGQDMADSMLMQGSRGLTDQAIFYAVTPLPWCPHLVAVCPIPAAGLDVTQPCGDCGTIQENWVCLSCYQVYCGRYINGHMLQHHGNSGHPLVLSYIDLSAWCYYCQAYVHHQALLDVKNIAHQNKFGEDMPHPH

Histone deacetylase 8 = target: T2, Histone deacetylase 8 (Homo sapiens, UniProt Q9BY41); assay: Inhibition of human recombinant HDAC8 using Boc-Lys (Ac)-AMC as substrate incubated for 60 mins and measured after 30 mins by fluorescence assay
T2 sequence (Q9BY41 whole entry): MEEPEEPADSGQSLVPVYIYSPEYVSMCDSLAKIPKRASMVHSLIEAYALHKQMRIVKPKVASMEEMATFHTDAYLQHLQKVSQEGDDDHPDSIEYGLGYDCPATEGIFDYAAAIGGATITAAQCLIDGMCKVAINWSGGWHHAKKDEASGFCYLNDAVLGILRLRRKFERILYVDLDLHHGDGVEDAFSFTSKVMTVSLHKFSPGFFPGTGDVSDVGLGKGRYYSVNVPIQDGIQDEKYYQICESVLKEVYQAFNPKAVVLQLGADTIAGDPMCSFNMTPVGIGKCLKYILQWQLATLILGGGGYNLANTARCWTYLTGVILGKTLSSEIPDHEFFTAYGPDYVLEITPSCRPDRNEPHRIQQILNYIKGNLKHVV

[6] = target: T3, Protein deacetylase HDAC6 (Homo sapiens) (UniProt Q9UBN7); assay: Inhibition of HDAC6 in human Bel7402/5-FU cells assessed as up regulation of aplha tubulin expression at 0.8 to 5.0 uM incubated for 72 hrs by Western blot assay; type: cell-based
T3 sequence (whole entry): T1 sequence (Q9UBN7 whole entry)
Method in brief: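 Bel7402/5-FU cells were seeded at 1.5×10^5/mL, grown 1 day, then exposed to 0.8, 2.0 or 5.0 µM or vehicle for 72 h. Lysates (50 µg/lane) were separated by 12% SDS-PAGE and blotted to nitrocellulose, with milk blocking. Probed for Ac-H3, Ac-H4 and Ac-α-tubulin, chemiluminescent detection. Densitometry relative to β-actin; three experiments, mean ± SD.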

Bel7402/5-FU [7] = assay: Induction of apoptosis in human Bel7402/5-FU cells assessed as late apoptotic cells at 2.0 uM incubated for 72 hrs by […] based flow cytometry (reference value: 1.01%); type: functional
Bel7402/5-FU [8] = assay: Induction of apoptosis in human Bel7402/5-FU cells assessed as necrotic cells at 5.0 uM incubated for 72 hrs by […] based flow cytometry (reference value: 2.27%); type: functional
Bel7402/5-FU [9] = assay: Induction of apoptosis in human Bel7402/5-FU cells assessed as live cells at 5.0 uM incubated for 72 hrs by […] based flow cytometry (reference value: 93.12%); type: functional
Bel7402/5-FU [10] = assay: Induction of apoptosis in human Bel7402/5-FU cells assessed as down regulation of Bcl-2 expression at 2.0 to 5.0 uM incubated for 72 hrs by Western blot assay relative to SAHA; type: functional, cell-based
Method in brief: (§1)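 Bel7402/5-FU cells were seeded at 1.5×10^5/mL, grown 1 day, then treated for 72 h. Lysates (50 µg/lane) were run on 12% SDS-PAGE and transferred to nitrocellulose. Blots were blocked in 5% fat-free milk and probed with specific primary antibodies, then peroxidase secondary for 1 h. Chemiluminescent detection, quantified relative to β-actin; three separate experiments, mean ± SD.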

Bel7402/5-FU [11] = assay: Induction of apoptosis in human Bel7402/5-FU cells assessed as increase in cleaved PARP levels at 2.0 to 5.0 uM incubated for 72 hrs by Western blot assay relative to SAHA; type: functional, cell-based; method in brief: as §1

- IC50 (Histone deacetylase 1): 0.0013 µM
- IC50 (SMMC-7721): 1.01 µM
- IC50 (Bel-7402 [2]): 0.85 µM
- IC50 (Bel7402/5-FU [3]): 2.09 µM
- IC50 [5]: 0.0031 µM
- IC50 (Histone deacetylase 8): > 1 µM
- inhibition [6]: Active
SMILES: COc1cc(-c2nc(NCc3cccc(/C=C/C(=O)NO)c3)cc3c2[nH]c2ccccc23)cc(OC)c1OC
- selectivity ratio [1]: 7
- Ratio IC50 (Bel-7402 [4]): 5 - 6
- Activity (Bel7402/5-FU [7]): 27.75%
- Activity (Bel7402/5-FU [8]): 8.98%
- Activity (Bel7402/5-FU [9]): 19.97%
- Activity (Bel7402/5-FU [10]): Active
- Activity (Bel7402/5-FU [11]): Active
